Experimental data from ChEMBL document CHEMBL4699419, “Antileishmanial assessment of isoxazole derivatives against L. donovani” (RSC Med Chem, 2020).
Active and inactive are the calls of the source. The rule behind the calls is not given here.

Columns and labels:
[1] = tested on: Leishmania donovani; test: Antileishmanial activity against late log phase promastigote stage of Leishmania donovani MHOM/IN/80/Dd8 harboring luciferase reporter gene incubated for 72 hrs by Steady-Glo luminescence assay; assay type: functional, organism-based; conditions: Leishmania donovani, MHOM/IN/80/Dd8, 72 h; read-out: IC50
How it was run: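 Luciferase-transfected promastigotes kept at 25 ± 1 °C in medium 199 + 10% heat-inactivated FCS + G418 (20 μg ml–1). Late-log cells (5 × 10^5 per well) grown 72 h with graded compound concentrations from DMSO, DMSO dilution controls. Aliquot mixed 1:1 with Steady-Glo, luminescence (RLU) read; % inhibition vs control. IC50 by Probit regression, three independent experiments.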

[2] = tested on: Leishmania donovani; test: Antileishmanial activity against Leishmania donovani MHOM/IN/80/Dd8 promastigotes harboring luciferase reporter gene infected in mouse J774 cells assessed as inhibition of amastigote growth incubated for 72 hrs by Steady-Glo luminescence assay; assay type: functional, organism-based; conditions: Leishmania donovani, MHOM/IN/80/Dd8, J774, 72 h; read-out: IC50
How it was run: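 J774A.1 mouse macrophages (2 × 10^5 per well, RPMI-1640 + 10% FCS, 37 °C CO2) infected after 24 h with stationary-phase luciferase-transgenic promastigotes at 1:10 macrophage:parasite; compounds in complete medium for 72 h at 37 °C. Medium swapped for PBS, Steady-Glo added, luminescence read; % inhibition vs untreated control RLU. IC50 by Probit log dose/response regression, three independent experiments.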

[3] = Cytotoxicity against mouse J774A1 cells assessed as reduction in cell viability incubated for 48 hrs by MTT assay; assay type: cell-based, J774.A1
How it was run: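 J774A.1 macrophages, 0.2 × 10^6 per well, incubated overnight at 37 °C in 5% CO2, then exposed to compounds in DMSO for 48 h, with DMSO dilutions as controls. Viability read by MTT formazan at 600 nm. CC50 = 50% viability reduction versus medium-only cells, from probit regression; three independent experiments.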

[4] = Selectivity index, ratio of CC50 for mouse J774.A1 cells to IC50 for amastigote form of Leishmania donovani MHOM/IN/80/Dd8; assay type: toxicity; conditions: read-out: Ratio CC50/IC50
How it was run: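 Macrophages infected at a 1:10 ratio with stationary promastigotes, then treated 72 h at 37 °C; luminescence read with Steady-Glo. IC50 values from probit analysis.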

[5] = tested on: Leishmania donovani; test: (§1) Antileishmanial activity against Leishmania donovani amastigotes infected in golden hamster assessed as reduction in parasite burden in spleen at 50 mg/kg, ip initiated after 2 days of pre-treatment biopsy administered for 5 days and measured on day 7 by giemsa staining based assay relative to control; assay type: functional; conditions: for inhibition in vivo at 50 mg/kg: 168 h, time 7 day
How it was run: (§2)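 Male inbred golden hamsters, 40–45 g, infected with L. donovani. Animals with +1 infection on pre-treatment spleen biopsy randomized, five per group. Intraperitoneal dosing in a vehicle of 10% Tween-80/ethanol (70:30) in ddH2O, 10% final, began 2 days after biopsy and ran 5 consecutive days; vehicle-only controls. Giemsa-stained spleen biopsies taken on day 7 or 28; percentage inhibition computed from initial, treated and untreated-control amastigote counts.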

[6] = tested on: Leishmania donovani; test: as §1, with “100” for “50”, “po” for “ip”; assay type: functional; conditions: 168 h, time 7 day
How it was run: (§3)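 Male inbred golden hamsters, 40–45 g, infected with L. donovani. Animals with +1 infection on pre-treatment spleen biopsy (5–15 amastigotes/100 spleen cell nuclei) randomized, five per group. Oral dosing in 5% carboxymethyl cellulose vehicle began 2 days after biopsy and ran 5 consecutive days; vehicle-only infected controls. Giemsa-stained spleen biopsies taken on day 7 or 28 after the last dose; PI = 100 – [ANAT × 100/(INAT × TIUC)].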

[7] = tested on: Leishmania donovani; test: as §1, with “28” for “7”; assay type: functional; conditions: for inhibition in vivo at 50 mg/kg: 672 h, time 28 day; for inhibition: time 28.0 day; how it was run: as §2
[8] = tested on: Leishmania donovani; test: as §1, with “100” for “50”, “po” for “ip”, “28” for “7”; assay type: functional; conditions: 672 h, time 28 day; how it was run: as §3
[9] = tested on: Leishmania amazonensis; test: Antileishmanial activity against promastigote form of Leishmania amazonensis; assay type: functional, organism-based
[10] = tested on: Leishmania amazonensis; test: Antileishmanial activity against intracellular amastigote stage of Leishmania amazonensis; assay type: functional, organism-based
[11] = tested on: Leishmania donovani; test: as §1, with “30” for “50”, “po” for “ip”; assay type: functional; conditions: 168 h, time 7 day; how it was run: as §3
[12] = tested on: Leishmania donovani; test: as §1, with “30” for “50”, “po” for “ip”, “28” for “7”; assay type: functional; conditions: 672 h, time 28 day; how it was run: as §3
[13] = tested on: Leishmania amazonensis; test: Antileishmanial activity against promastigote form of Leishmania amazonensis (IFLA/BR/1967/PH8 strain) assessed as reduction in parasite viability incubated for 72 hrs by MTT assay; assay type: functional, organism-based; conditions: IFLA/BR/1967/PH8, 72 h
[14] = tested on: Leishmania amazonensis; test: Antileishmanial activity against intracellular amastigote stage of Leishmania amazonensis (IFLA/BR/1967/PH8 strain) assessed as reduction in parasite viability incubated for 24 hrs by Neubauer chamber cell counting method; assay type: functional, organism-based; conditions: IFLA/BR/1967/PH8, 24 h
[15] = Cmax in golden hamster at 100 mg/kg, po measured upto 24 hrs by LC/MS-MS analysis; assay type: ADME, organism-based, Mesocricetus auratus; set-up: route oral, dose 100 mg/kg, time <=24; conditions: in vivo
How it was run: (§4)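 Male Syrian hamsters, three per group; single oral dose of 100 mg kg–1 as a suspension in 0.5% sodium carboxymethylcellulose. Plasma concentrations followed over 24 h by LC–MS/MS with electrospray ionization. Parameters derived by non-compartmental analysis; mean ± SD of n = 3.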

[16] = Tmax in golden hamster at 100 mg/kg, po measured upto 24 hrs by LC/MS-MS analysis; assay type: ADME, organism-based, Mesocricetus auratus; conditions: in vivo; how it was run: as §4
[17] = AUC (0 to infinity) in golden hamster at 100 mg/kg, po measured upto 24 hrs by LC/MS-MS analysis; assay type: ADME, organism-based, Mesocricetus auratus; set-up: route oral, dose 100 mg/kg, time <=24; conditions: in vivo; how it was run: as §4
[18] = Half life in golden hamster at 100 mg/kg, po measured upto 24 hrs by LC/MS-MS analysis; assay type: ADME, organism-based, Mesocricetus auratus; conditions: in vivo; how it was run: as §4
[19] = MRT in golden hamster at 100 mg/kg, po measured upto 24 hrs by LC/MS-MS analysis; assay type: ADME, organism-based, Mesocricetus auratus; conditions: in vivo; how it was run: as §4
[20] = Drug metabolism in golden hamster at 100 mg/kg, po measured upto 24 hrs by LC/MS-MS analysis; assay type: ADME, organism-based, Mesocricetus auratus; conditions: in vivo

Row | Structure (SMILES) | IC50 [1] | IC50 [2] | CC50 at 48 h [3] | selectivity ratio [4] | inhibition in vivo at 50 mg/kg [5] | inhibition in vivo at 50 mg/kg [7] | also measured
1 | COC(=O)c1c([N+](=O)[O-])noc1-c1cc2c(cc1[N+](=O)[O-])OCO2 | 0.67 µM | 17.4 µM | 113 µM | 6.51 | 36% | 71.2% | inhibition in vivo at 100 mg/kg [6]: 48.4%; inhibition in vivo at 100 mg/kg [8]: 66%
2 | COc1cc(-c2cc(-c3ccc4c(c3)OCO4)no2)cc(OC)c1OC |  |  |  |  |  |  | IC50 [9]: 18.3 µM; IC50 [10]: 2.9 µM
3 | CCCCCCCCCCCCCCCCOP(=O)([O-])OCC[N+](C)(C)C [MILTEFOSINE] | 2.52 µM | 9.25 µM | 53.3 µM | 5.76 |  |  | inhibition in vivo at 30 mg/kg [11]: 97.3%; inhibition in vivo at 30 mg/kg [12]: 98.4%
4 | COC(=O)c1c(NCCCCNc2ccnc3cc(Cl)ccc23)noc1-c1ccccc1[N+](=O)[O-] | 1.95 µM | 8.63 µM | 77.7 µM | 8.99 |  |  | inhibition ([5]; time 7.0 day): inactive; inhibition [7]: inactive
5 | O=[N+]([O-])c1ccc(-c2cc(-c3ccc(CCl)cc3)on2)o1 |  |  |  |  |  |  | IC50 [13]: 3.5 µM; IC50 [14]: 0.6 µM
6 | COC(=O)c1c(NCc2ccc(Cl)cc2)noc1-c1ccc(Cl)cc1Cl | 14.1 µM | 3.1 µM | 176 µM | 56.6 | 29.2% |  | inhibition [7]: inactive
7 | COC(=O)c1c(NCc2ccc(C(C)(C)C)cc2)noc1-c1cc2c(cc1[N+](=O)[O-])OCO2 | 2.14 µM | 0.54 µM | 7.49 µM | 14 | 71.1% | 28.6% | inhibition in vivo at 100 mg/kg [6]: 69.5%; inhibition in vivo at 100 mg/kg [8]: 12.7%; Cmax [15]: 15.4 ng/mL; Tmax [16]: 3 h; AUC(0-inf) [17]: 149 ng·h/mL; half-life [18]: 3.78 h; MRT [19]: 9.53 h; Drug metabolism [20]: Metabolite_Detected
8 | COC(=O)c1c(NCc2ccccc2)noc1-c1ccc([N+](=O)[O-])cc1 | 3.9 µM | 13.8 µM | 85.4 µM | 6.16 | 44% | 75.2% | 
9 | COc1cc(-c2cc(-c3cc(OC)c(OC)c(OC)c3)on2)cc(OC)c1OC |  |  |  |  |  |  | IC50 [9]: 18.3 µM; IC50 [10]: 2.9 µM
10 | COC(=O)c1c([N+](=O)[O-])noc1-c1ccc(Cl)cc1Cl | 1.82 µM | 4.38 µM | 19.7 µM | 4.49 | 39.5% | 29% | 
